# Measurements: ChEMBL document CHEMBL1944567, “Synthesis, biological evaluation, and molecular modeling of chalcone derivatives as potent inhibitors of Mycobacterium tuberculosis protein tyrosine phosphatases (PtpA and PtpB)” (J Med Chem, 2012)
# Tests used:
# [1] = biological target: T1, Low molecular weight protein-tyrosine phosphatase A (Mycobacterium tuberculosis, UniProt P9WIA1); test: Inhibition of Mycobacterium tuberculosis PTP-A using p-nitrophenyl phosphate as substrate measured for 10 mins by spectrofluorimetry
# T1 sequence (P9WIA1 whole entry): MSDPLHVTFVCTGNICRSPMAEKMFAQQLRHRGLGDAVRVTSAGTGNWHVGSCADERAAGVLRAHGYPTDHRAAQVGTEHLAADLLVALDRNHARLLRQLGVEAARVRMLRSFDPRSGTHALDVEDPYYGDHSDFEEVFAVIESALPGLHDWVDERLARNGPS
# Outline: (§1)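 A410 read each minute over 10 min at 37 °C. Residual activity compared with wells without inhibitor; IC50 by linear regression of % inhibition against concentration. Triplicate, two independent experiments.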
# [2] = biological target: T2, Phosphotyrosine-protein phosphatase PTPB (Mycobacterium tuberculosis) (UniProt P96830); test: Inhibition of Mycobacterium tuberculosis PTP-B using p-nitrophenyl phosphate as substrate at 25 uM measured for 10 mins by spectrofluorimetry
# T2 sequence (whole entry): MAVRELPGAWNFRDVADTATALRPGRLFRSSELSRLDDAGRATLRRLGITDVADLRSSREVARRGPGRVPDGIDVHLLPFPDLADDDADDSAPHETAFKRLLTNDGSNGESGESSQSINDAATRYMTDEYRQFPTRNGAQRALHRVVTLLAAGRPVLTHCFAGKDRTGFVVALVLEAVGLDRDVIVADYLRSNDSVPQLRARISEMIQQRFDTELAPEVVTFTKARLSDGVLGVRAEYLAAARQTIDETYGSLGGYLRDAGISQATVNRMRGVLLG
# Outline: (§2)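 Single-point screen at 25 μM final compound, added from 1.0 × 10−3 M DMSO stock, with recombinant Mtb PtpA or PtpB (0.4 μg/μL final) in 20 mM imidazole pH 7.0 with 40 mM pNPP. Reaction started by adding enzyme. p-Nitrophenol release read at 410 nm every min for 10 min at 37 °C. Residual activity was taken from the absorbance difference between 6 and 2 min; two experiments, each in triplicate.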
# [3] = biological target: T3, Low molecular weight protein-tyrosine phosphatase A (Mycobacterium tuberculosis) (UniProt P9WIA1); test: Inhibition of Mycobacterium tuberculosis PTP-A using p-nitrophenyl phosphate as substrate at 25 uM measured for 10 mins by spectrofluorimetry; outline: as §2
# T3 sequence (whole entry): T1 sequence (P9WIA1 whole entry)
# [4] = Solubility of the compound; assay type: physicochemical
# [5] = biological target: T4, Phosphotyrosine-protein phosphatase PTPB (Mycobacterium tuberculosis, UniProt P96830); test: Inhibition of Mycobacterium tuberculosis PTP-B using p-nitrophenyl phosphate as substrate measured for 10 mins by spectrofluorimetry; outline: as §1
# T4 sequence (P96830 whole entry): T2 sequence (whole entry)
# [6] = biological target: T1, Low molecular weight protein-tyrosine phosphatase A; test: Inhibition of Mycobacterium tuberculosis PTP-A
# [7] = biological target: T4, Phosphotyrosine-protein phosphatase PTPB; test: Competitive inhibition of Mycobacterium tuberculosis PTP-B using p-nitrophenyl phosphate as substrate measured for 10 mins by Lineweaver-Burk plot analysis
# Outline: (§3)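 Kinetic mode determined with recombinant Mtb enzyme (PtpA or PtpB) using the screening conditions (20 mM imidazole pH 7.0, 37 °C, A410 read each minute for 10 min) but with pNPP varied over 0.5, 1.5, 3, 6, 8, 10, 15 and 25 mM. At least three inhibitor concentrations in the 5–60 μM range were used. Ki and mechanism were taken from Lineweaver–Burk double-reciprocal plots.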
# [8] = biological target: T5, Tyrosine-protein phosphatase non-receptor type 1 (Homo sapiens, UniProt P18031); test: Inhibition of human PTP1B expressed in Escherichia coli BL21 DE3 using p-nitrophenyl phosphate as substrate measured for 10 mins by spectrofluorimetry
# T5 sequence (P18031 whole entry): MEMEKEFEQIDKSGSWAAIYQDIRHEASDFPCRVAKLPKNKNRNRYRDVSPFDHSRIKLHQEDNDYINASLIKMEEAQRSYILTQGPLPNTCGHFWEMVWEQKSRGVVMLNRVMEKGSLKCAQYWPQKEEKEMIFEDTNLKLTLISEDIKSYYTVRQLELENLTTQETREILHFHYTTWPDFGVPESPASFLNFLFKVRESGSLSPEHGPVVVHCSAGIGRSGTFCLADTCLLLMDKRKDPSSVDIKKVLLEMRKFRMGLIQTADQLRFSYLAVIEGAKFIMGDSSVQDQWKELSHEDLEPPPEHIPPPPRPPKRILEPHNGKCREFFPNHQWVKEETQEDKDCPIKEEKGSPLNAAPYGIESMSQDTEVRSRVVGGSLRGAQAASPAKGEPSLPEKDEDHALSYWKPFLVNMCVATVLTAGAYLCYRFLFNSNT
# [9] = Selectivity index, ratio of IC50 for human PTP1B to IC50 for Mycobacterium tuberculosis PTP-A
# Outline: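 Selectivity index calculated as IC50 for human PTP1B divided by IC50 for Mtb PtpA. Both IC50 values came from pNPP hydrolysis assays read at 410 nm for 10 min at 37 °C.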
# [10] = biological target: T3, Low molecular weight protein-tyrosine phosphatase A (Mycobacterium tuberculosis); test: Ratio of IC50 to Ki for Mycobacterium tuberculosis protein tyrosine phosphatase-A
# [11] = biological target: T1, Low molecular weight protein-tyrosine phosphatase A; test: Competitive inhibition of Mycobacterium tuberculosis PTP-A using p-nitrophenyl phosphate as substrate measured for 10 mins by Lineweaver-Burk plot analysis; outline: as §3
Structure (SMILES),IC50 [1] [µM],inhibition [2] [%],inhibition [3] [%],solubility [4],IC50 [5] [µM],IC50 [6] [µM],Ki [7] [µM],IC50 [8] [µM],Ratio IC50 [9],Ratio [10],Ki [11] [µM]
O=C(/C=C/c1ccc(C(F)(F)F)cc1)c1ccc2ccccc2c1,331,37,43,soluble,339,–,–,–,–,–,–
O=C(/C=C/c1ccccc1[N+](=O)[O-])c1ccc2c(c1)OCO2,–,43,0,soluble,81,–,–,–,–,–,–
COc1cc(-c2[nH]ccc2Cl)oc1C1=C2N=C3C=C2[C@H](C(C)C)[C@H]1CCCCCCCC3 [ROSEOPHILIN],–,–,–,–,–,8.8,–,–,–,–,–
O=C(/C=C/c1ccc2c(c1)OCO2)c1ccc([N+](=O)[O-])cc1,62,34,33,soluble,51,–,13,23,–,–,–
O=C(/C=C/c1ccc2ccccc2c1)c1ccc(Cl)s1,32,49,31,soluble,57,–,–,100,3.1,1.4,23
O=C(/C=C/c1ccc2c(c1)OCO2)c1cccc([N+](=O)[O-])c1,45,6,26,soluble,> 100,–,–,107,2.4,1.5,29
O=C(/C=C/c1ccc([N+](=O)[O-])cc1)c1ccc2ccccc2c1,–,39,18,soluble,62,–,–,–,–,–,–
CCCCCC1=C/C(=C/c2[nH]c(-c3ccc[nH]3)cc2OC)N=C1C [PRODIGIOSIN],–,–,–,–,–,8.8,–,–,–,–,–
O=C(/C=C/c1ccc2ccccc2c1)c1ccc[nH]1,–,37,16,soluble,81,–,–,–,–,–,–
O=C(/C=C/c1ccc(Cl)cc1Cl)c1ccc2ccccc2c1,–,47,10,soluble,417,–,–,–,–,–,–
O=C(/C=C/c1ccccc1[N+](=O)[O-])c1ccc2ccccc2c1,–,32,10,soluble,54,–,–,–,–,–,–
O=C(/C=C/c1ccc2ccccc2c1)c1ccc(Br)cc1,> 50,42,11,soluble,25,–,10,29,–,–,–
O=C(O)c1ccc(/C=C/C(=O)c2ccc3ccccc3c2)cc1,> 100,70,9,soluble,12,–,8,3090,–,–,–
COc1ccc(C(=O)/C=C/c2ccc(OCc3ccccc3)c(OC)c2)c(OC)c1,15,0,40,soluble,> 100,–,–,263,18,1.3,12
COc1ccc2nc(Cl)c(/C=C/C(=O)c3ccc4c(c3)OCO4)cc2c1,93,0,29,soluble,–,–,–,–,–,–,–
Cc1ccc(C(=O)/C=C/c2ccc3ccccc3c2)cc1,–,34,10,soluble,135,–,–,–,–,–,–
